Source: PubChem
Most compounds without a hit are left out; they make up all but 1.5% or so of the library.
TNF death inh – blocks TNF-alpha induced death of Jurkat FADD-/- cells; activation (protection from cell death), % at 10 µM; 220,000 compounds, 0.068% hits; Jurkat FADD-/- TNF necroptosis rescue, ATP luminescence, 24 h; 0 = TNF only, 100 = no-TNF cells;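 active = activation, meaning protection from cell death, of at least 50% relative to plate controls; inactive = activation below 50%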;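 also: necroptosis triggered by 40 ng/mL TNF-alpha added together with compound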
S1P4 antagonist – antagonists of human S1P4 receptor; AID 1510; S1P4-expressing cells, antagonist mode, reporter read-out; inhibition, % at 4.98 µM; 220,000 compounds, 0.26% hits; O95977; in the data active = inhibition above about 29%
Target sequence (O95977 whole entry, looked up): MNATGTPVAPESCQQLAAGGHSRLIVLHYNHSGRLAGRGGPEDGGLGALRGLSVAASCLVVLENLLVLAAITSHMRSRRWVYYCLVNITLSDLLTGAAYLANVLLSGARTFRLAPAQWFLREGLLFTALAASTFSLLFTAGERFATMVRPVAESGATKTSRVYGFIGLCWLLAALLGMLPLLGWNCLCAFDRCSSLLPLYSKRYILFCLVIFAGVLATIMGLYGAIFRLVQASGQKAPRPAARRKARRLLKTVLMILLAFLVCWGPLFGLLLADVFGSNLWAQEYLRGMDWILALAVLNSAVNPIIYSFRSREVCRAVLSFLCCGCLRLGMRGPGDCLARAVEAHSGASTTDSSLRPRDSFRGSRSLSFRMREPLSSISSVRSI
S1P4 ag – activates the human S1P4 receptor; S1P4-expressing cell line, agonist reporter assay; activation, % at 4.98 µM; 220,000 compounds, 0.35% hits; in the data active = activation above about 11%
Tb hexokinase – blocks Trypanosoma brucei hexokinase 1 activity; recombinant TbHK1, G6PDH-coupled NADH A340; inhibition, % at 10 µM; 220,000 compounds, 0.11% hits;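 active = inhibition of 50% or more in the single-dose primary screen; inactive = inhibition below 50%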
zVAD death inh – blocks zVAD induced death of L929 cells | L929 zVAD necroptosis rescue, ATP luminescence, 24 h; with zVAD 60 µM | viability rescue, % at 10 µM | 220,000 compounds, 0.38% hits | AID 1377;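 active = activation, scaled between plate controls, above about 75%, limit read from the data; inactive = activation under that limit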
Dynein cargo inh – blocks dynein driven cargo transport along microtubules | 3617.4 mouse cells, GR-EGFP nuclear translocation imaging; test concentration mostly 20 µM; stimulated with dexamethasone, 1 µM; active compounds read low | z-score, hits read low | 220,000 compounds, 0.47% hits;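 active = plate z-score of nuclear minus cytoplasmic receptor signal below a set negative limit, without overly bright fluorescence or cell loss, cut at about -3.5 in these data, passing the limit was not always enough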;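 also: z-score of nuclear minus cytoplasmic ring GR-EGFP intensity difference per well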
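Medium: Induction medium lacking tetracycline, stripped serum | Probe or stimulus: 1.0 µM final dexamethasone stimulus | Schedule: 48 h induction, then 1 h compound, then 30 min agonist, 37 °C | Signal: Automated 10x imaging of fixed Hoechst-stained cells | Evaluation: Per-cell GR-EGFP intensity, nucleus versus surrounding cytoplasmic ring, well-averaged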
Dynein confirm – dynein cargo transport inhibition, confirmation; shares compounds with Dynein cargo inh; 3617.4 GR-EGFP nuclear translocation imaging, dexamethasone-induced; calls only at 20 µM; 1,000 compounds, 69% hits; AID 463116;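 active = inhibition of receptor movement into the nucleus at or above a set limit in both runs, with normal cell brightness and cell count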;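 also: dexamethasone at 1 µM final in well for 30 min; nuclear minus cytoplasmic GR-EGFP mean intensity difference in channel 2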
Each line names hits and unclear results; the compound was inactive in the other large screens (follow-up assays come after a bar, where shown).

CCNc1nc(OC)nc(N2CCC(Cc3ccccc3)CC2)n1	none
CCCCCCC(=O)N(O)C1CC(=O)N(c2ccc(Cl)cc2)C1=O (configuration not stated)	Dynein cargo inh -5.08 | Dynein confirm active
CC1CCCC(C)N1/N=C/c1ccc(C(=O)O)cc1 (configuration not stated)	none
C/C=C(/C)C(=O)O[C@H]1[C@@H](O)c2c(ccc3ccc(=O)oc23)OC1(C)C	none
COc1ccc(/C=C/C(=O)NCC2COc3ccccc3O2)cc1OC (configuration not stated)	none
Oc1c(Cl)cc(Cl)c2c1NCCC2	Dynein cargo inh -4.74 | Dynein confirm inactive
COc1ccc(NC(=O)CC2Sc3ncnn3C2=O)cc1 (configuration not stated)	Dynein cargo inh -4.05 | Dynein confirm inactive
CCN1CCN(Cc2c(O)ccc3c2O/C(=C\C=C\c2ccccc2)C3=O)CC1	Dynein cargo inh -4.91 | Dynein confirm active
C=CCSC(=C(C#N)C#N)c1cc2c([nH]1)CCCC2	Dynein cargo inh -4.01 | Dynein confirm active
O=C(CC1SC(=O)N(c2ccccc2)C1=O)Nc1ccc(Cl)cc1 (configuration not stated)	none
O=C(/C=C/Sc1ccccc1)c1ccccc1	Dynein cargo inh -3.59 | Dynein confirm active
CCOC(=O)c1c(CSCc2ccccc2)oc2ccc(O)c(CN(C)C)c12	none
COc1cccc(/C=C/C(=O)c2ccc(C)c([N+](=O)[O-])c2)c1	Dynein cargo inh -4.03 | Dynein confirm active
COC(=O)C(=C/C(C)=C/c1cccs1)C(=O)OC	Dynein cargo inh -4.03 | Dynein confirm inconclusive
Cc1ccc(S(C)(=O)=NC(=O)NC(=O)c2c(F)cccc2Cl)cc1 (configuration not stated)	none
CCC(CC)C(=O)N1c2ccc(F)cc2CCC1C (configuration not stated)	none
CC(c1ccc(F)cc1)n1cc(C(=O)NCCN(C)C)nn1 (configuration not stated)	none
Cc1ccc(S(=O)(=O)/N=c2\ccc(Cl)cn2C(F)F)cc1	Dynein cargo inh -3.77 | Dynein confirm inactive
Nc1c(C(=O)N/N=C/c2ccc(F)cc2)oc2nc(-c3ccccc3)cc(-c3ccco3)c12	none | Dynein confirm inactive
Cc1ccc(NS(=O)(=O)c2cc(C(=O)N(C)C)ccc2C)cc1C	none
CC(C)c1ccc(NC(=O)COc2ccc(F)cc2C(=O)c2cnn(-c3ccccc3)c2)cc1	none (no result: zVAD death inh)
CCc1ccc(NS(=O)(=O)c2cccs2)cc1	none | Dynein confirm inactive
CCOC(=O)N1CCC(N2C(=O)c3ccc(C(=O)O)cc3C2=O)CC1	none
O=C(/C=C/c1ccccc1)c1ccc2c(c1)OCO2	none
O=C(NC(=S)N1CCCCCC1)c1ccc(Cl)cc1Cl	none
COc1ccc(CCNC(=O)c2cc3c(=O)n(C)c4ccccc4c3n2C)c(OC)c1	none
CCCN1C(=O)/C(=C/C=C2\N(CC)c3ccccc3C2(C)C)SC1=S	none | Dynein confirm inactive
Cc1ccc(C(=O)/C=C/c2ccccc2[N+](=O)[O-])cc1	Dynein cargo inh -4.67 | Dynein confirm active
Cc1ccc(O)c(NC(=O)c2cc([N+](=O)[O-])ccc2Cl)c1	Dynein cargo inh -3.68 | Dynein confirm active
Cc1cc(-n2c(C)cc(C(=O)CN3C(=O)NC4(CCCC4)C3=O)c2C)no1	none
CCOC(=O)CNc1nc(Cl)nc(Nc2ccc(Cl)cc2)n1	none
COCCCNc1c2c3c(cccc3[nH]c1=O)C(=O)c1ccccc1-2	Dynein cargo inh -4.88 | Dynein confirm active
CC(=O)Nc1c([N+](=O)[O-])cc(C)c(Cl)c1[N+](=O)[O-]	Dynein cargo inh -5.8 | Dynein confirm active
CC(C)[C@@H](N)C(=O)N/N=C/c1ccc2ncccc2c1	none
COc1ccccc1-c1cc(C(F)(F)F)nc(S(=O)(=O)CCCC(=O)N2CCCCC2C)n1 (configuration not stated)	Dynein cargo inh -5.83 | Dynein confirm inconclusive
C[C@@H](C(=O)OCn1nnc2ccccc2c1=O)N1C(=O)C2CCCCC2C1=O (some centres not stated)	none
O=C(COc1ccccc1)NC1CCSC1=O (configuration not stated)	none
BrC(=C\c1ccccc1)/C=N/Nc1ccc2nncn2n1	none
BrC(=C\c1ccccc1)/C=N/n1cnnc1	Dynein cargo inh -3.7 | Dynein confirm active
CCSc1nc2ccccc2n1C(=O)/C=C\c1ccc(OC)c(OC)c1	Dynein cargo inh -4.3 | Dynein confirm active
